An excerpt weighted towards active compounds, which were near 4.5% of everything screened.
RGS4 block – RGS4 inhibitors, primary screen, cell-based, HEK293 M3R inducible RGS4, calcium flux; Regulator of G-protein signaling 4 (Homo sapiens), P49798; Fluo-4 calcium flux; active compounds read high; triggered by carbachol at its EC20; B-score at 10 µM; actives 0.45% (n = 310,000); AID 463165, 2010;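 active means B-score, a plate-corrected calcium signal, over three deviations above library mean, with baseline fluorescence within five deviations of library mean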;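 further: RGS4 expression induced by doxycycline in cells with stable M3 receptor; B-score is computed from the integrated fluorescence ratio over baseline after carbachol; higher B-score means a larger calcium signal and so more RGS4 inhibition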
Target sequence (P49798 whole entry, looked up): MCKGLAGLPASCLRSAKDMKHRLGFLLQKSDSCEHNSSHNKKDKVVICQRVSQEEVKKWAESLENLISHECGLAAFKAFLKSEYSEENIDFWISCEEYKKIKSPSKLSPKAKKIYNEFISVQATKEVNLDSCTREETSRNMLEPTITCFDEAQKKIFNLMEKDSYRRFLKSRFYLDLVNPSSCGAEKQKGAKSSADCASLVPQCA
RGS4 pot – RGS4 potentiators or activators, primary screen, cell-based, HEK293 M3R inducible RGS4, calcium flux; carbachol calcium flux Fluo4; active compounds read low; B-score at 10 µM; actives 0.92% (n = 310,000);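 active means B-score of the integrated calcium signal more than 4 SD below the library mean, with starting fluorescence not abnormally high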;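 further: negative B-score means reduced calcium response which marks RGS4 activation or potentiation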
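test system = M3R-expressing HEK293 line, RGS4 induced by doxycycline | probe or stimulus = carbachol at ECmax as muscarinic agonist stimulus | timing = dye loading 30 min 37 °C, buffer rest 30 min RT | signal = calcium dye Fluo4 fluorescence | evaluation = B score from integrated fluorescence ratio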
PHOSPHO1 inh – PubChem AID 1565; Phosphoethanolamine/phosphocholine phosphatase (Homo sapiens), Q8TCT1; recombinant PHOSPHO1, absorbance phosphatase assay; inhibition, % at 13.3 µM; actives 1.1% (n = 290,000); in the data active means inhibition above about 60%
MrgX1 allo act – positive allosteric modulators of MrgX1, primary screen, HEK293 cells, Fluo-4 calcium flux. FDSS; active compounds read high. B-score at 10 µM. actives 0.63% (n = 310,000). AID 588675, 2011;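 active means plate-corrected calcium response at least 3 library SD above typical, normal starting fluorescence, not activating the receptor alone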;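 further: compound read alongside a low EC10 to EC30 dose of BAM8-22 agonist; peak minus trough fluorescence over baseline measured at the second addition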
Target sequence (Q96LB2 whole entry, looked up): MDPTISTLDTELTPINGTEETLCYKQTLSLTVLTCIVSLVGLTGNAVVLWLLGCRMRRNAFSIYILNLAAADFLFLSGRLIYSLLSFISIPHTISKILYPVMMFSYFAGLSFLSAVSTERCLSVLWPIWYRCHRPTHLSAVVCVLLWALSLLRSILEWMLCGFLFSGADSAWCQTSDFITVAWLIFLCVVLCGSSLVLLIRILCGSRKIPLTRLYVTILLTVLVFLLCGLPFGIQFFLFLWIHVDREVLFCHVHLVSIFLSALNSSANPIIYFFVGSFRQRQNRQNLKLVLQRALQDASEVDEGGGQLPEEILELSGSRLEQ
MrgX1 agonist – agonists of human MrgX1 receptor, primary screen, HEK293 cells, Fluo-4 calcium flux. Mas-related G-protein coupled receptor member X1 (Homo sapiens), Q96LB2. actives 0.44% (n = 310,000). B-score at 10 µM. Fluo-4 calcium fluorescence, agonist mode; active compounds read high;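 active means calcium response B-score plate-corrected fluorescence ratio at least 3 library SD, with starting fluorescence B-score inside 5 SD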
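System: HEK293 cells stably expressing human MrgX1 receptor; Dosing: test compound in the initial addition of three; Schedule: overnight plating, then 30 min 37 °C plus 30 min room-temperature dye loading; Detection: kinetic calcium dye fluorescence, Fluo-4 NW; Controls: per-plate positive and negative controls for Z′ factor.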
MrgX1 antag – antagonists of human MrgX1 receptor, primary screen, HEK293 cells, Fluo-4 calcium flux | AID 588676, 2011 | Mas-related G-protein coupled receptor member X1 (Homo sapiens), Q96LB2 | actives 1.3% (n = 310,000) | BAM8-22 antagonism; active compounds read low | B-score at 10 µM;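 active means calcium-response B-score plate-corrected more than 3 library SD below zero, starting fluorescence within 5 deviations, no agonist response on first addition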;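 further: peak minus trough fluorescence over baseline after final BAM8-22 challenge near maximal dose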
RGS4 activ val – reduced carbachol calcium response, RGS4-induced M3R cells, confirmation, RGS4 activator project, cell-based, HEK293 M3R/RGS4 inducible, calcium flux, duplicate; AID 602282, 2012; inhibition, % at 10 µM; carbachol calcium flux Fluo4; actives 89% (n = 1,100); shares compounds with RGS4 pot;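 active means inhibition above 3 SD of the buffer control wells, cut at about 41% in these data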;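 further: signal is the integrated peak-minus-minimum Fluo4 fluorescence over baseline ratio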
RGS4 act ctr – RGS4 activator counter-screen hit in non-induced cells; shares compounds with RGS4 pot; HEK293 M3R non-induced RGS4, Fluo4 calcium flux; after carbachol challenge at its EC90; inhibition, % at 10 µM; actives 82% (n = 1,100); AID 602283;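 active means inhibition exceeding 3 SD of buffer-only control wells, cut at about 26% in these data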;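 further: percent drop in integrated peak-minus-baseline over baseline Fluo4 ratio after carbachol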
The depositor's hits bear a star; i = inactive; x = not tested or not shown.

SMILES | RGS4 block | RGS4 pot | PHOSPHO1 inh | MrgX1 allo act | MrgX1 agonist | MrgX1 antag | RGS4 activ val | RGS4 act ctr
Cc1cc(Cl)ccc1OCC(=O)Nc1cccc(S(=O)(=O)NC2=NCCCCC2)c1 | i | i | x | i | i | i | x | x
CCc1sc(C(=O)NCCCn2ccnc2)cc1Br | i | i | -11.0 | i | i | i | x | x
CN1CCCN(C(=O)CC(c2ccccc2)c2ccccc2)CC1 | i | -8.11* | 15.3 | i | i | i | 88.5* | 46.8*
Cc1cccnc1CN1CCN(Cc2nc(C(c3ccccc3)c3ccccc3)no2)CC1 | i | -8.72* | 22.6 | i | i | i | 93.0* | 82.3*
C=CCn1c(C)cc(-c2csc(NC(=O)CCc3nc4ccccc4c(=O)[nH]3)n2)c1C | i | -8.45* | x | i | i | i | 68.5* | 0.0
COc1ccc(/C=N/NC(=O)C(=O)N2CCCC2)cc1OC | i | i | -35.4 | i | i | i | x | x
O=C(NC1CC2CCCC(C1)N2Cc1ccccc1)C1CCCCC1 (stereo not drawn) | i | -9.86* | 28.7 | i | i | i | 59.5* | 0.0
Cc1ccc(S(=O)(=O)c2ccc(Oc3cccc(C)c3)cc2)cc1 | i | -8.12* | 40.7 | i | i | i | 68.0* | 30.3*
CCN(CC)c1ccc(/C=c2\sc3nc4ccccc4n3c2=O)c(O)c1 | i | i | 32.0 | x | x | x | x | x
Cc1[nH]n(-c2ccccc2)c(=O)c1C=NCCc1ccccc1 | i | i | 43.9 | i | i | i | x | x
CC1CCCN1CC#CC(O)(c1ccccc1)c1ccccc1 (stereo not drawn) | i | -7.93* | 3.7 | i | i | i | 89.5* | 92.3*
Cc1nc(CN2CCN(Cc3nc(C(c4ccccc4)c4ccccc4)no3)CC2)cs1 | i | -13* | 18.3 | i | i | i | 92.5* | 79.3*
NN=C(c1cccc([N+](=O)[O-])c1)c1cccc([N+](=O)[O-])c1 | i | i | x | i | i | i | x | x
COc1cccc(C(=O)NCC2CCN(c3ccc(S(=O)(=O)N4CCOCC4)cc3)CC2)c1 | i | -8.61* | -17.8 | i | i | i | 91.5* | 58.3*
O=C(NCC1CCN(c2ccc(S(=O)(=O)N3CCOCC3)cc2)CC1)c1cccc(Cl)c1 | i | -8.05* | 3.9 | i | i | i | 90.0* | 92.3*
CC(C)(C#CCN1CCCCC1)OCCOC(c1ccccc1)c1ccccc1 | i | -12.4* | -27.7 | i | i | i | 93.0* | 92.3*
CCN(CC)CC#CC(O)(c1ccccc1)c1ccccc1 | i | -12.6* | -10.2 | i | i | i | 93.5* | 91.8*
C=CCN(CC=C)CCOc1ccc(OC(C)C)cc1 | i | i | 22.8 | i | i | i | x | x
Cc1ccccc1C(=NCCCN(C)C)c1ccccc1C | i | -9.35* | -0.9 | i | i | i | 87.5* | 55.8*
CCC(=O)N(CC(=O)Nc1sc(C)c(C)c1C(N)=O)C1CCCCC1 | i | i | 37.3 | i | i | i | x | x
CC(C)(C)NC(=O)CCN(/N=C/c1ccccc1O)C1=NS(=O)(=O)c2ccccc21 | i | i | 28.0 | i | i | i | x | x
COc1ccc2nc(C)cc(SCC(=O)N/N=C/c3ccc(O)c(O)c3)c2c1 | i | -13.2* | 16.1 | i | i | i | 0.0 | 0.0
Oc1ccccc1CNc1cnc2ccccc2c1 | i | i | 8.7 | i | i | i | x | x
COc1ccc(/C(C)=N/Nc2ncc(Cl)cc2Cl)c(O)c1 | i | i | -6.9 | i | i | i | x | x
Cc1ccc2oc(=O)c3cc(C(=O)NCCCN4CCc5ccccc5C4)sc3c2c1 | i | -7.7* | -6.1 | i | i | i | 51.0* | 83.8*
SMILES | RGS4 block | RGS4 pot | PHOSPHO1 inh | MrgX1 allo act | MrgX1 agonist | MrgX1 antag | RGS4 activ val | RGS4 act ctr
O=C(CCC1CCCN(C(=O)c2ccc3cc[nH]c3c2)C1)N1CCN(c2ccccn2)CC1 (stereo not drawn) | i | i | 49.8 | i | i | i | x | x
COC(=O)COc1ccc(NC(=O)c2ccco2)cc1 | i | i | -34.9 | i | i | i | x | x
O=C(Nn1cnnc1)c1cc(Cl)cc(Cl)c1 | i | i | 24.1 | i | i | i | x | x
CSc1ccc2c(c1)C(N1CCN(C)CC1)Cc1ccc(F)cc1S2 (stereo not drawn) | i | -11.5* | x | i | i | i | 94.0* | 89.8*
O=C(c1ccc2[nH]c(=O)c(=O)[nH]c2c1)N1CCc2ccccc2C1 | i | i | -16.1 | i | i | i | x | x
CCc1nc2ccccc2c(C(=O)OCC(=O)Nc2cccc(S(=O)(=O)NC3=NCCCCC3)c2)c1C | i | -7.71* | 24.0 | i | i | i | 63.5* | 0.0
CC(C)CSC1=NSC2=NC(=O)/C(=C\c3coc4ccccc4c3=O)C(=N)N12 | i | -12.1* | 8.6 | i | i | i | 98.5* | 99.8*
Cc1cc(-n2c(C)cc(C(=O)CN3C(=O)NC4(CCCC4)C3=O)c2C)no1 | i | i | 10.7 | i | i | i | x | x
CC(C)C(NS(=O)(=O)c1cccc2nsnc12)C(=O)N1CCCCC1 (stereo not drawn) | i | i | 52.9 | i | i | i | x | x
CC(=O)Oc1cc2c(C(C)=O)coc2c2ccccc12 | i | i | 0.2 | i | i | i | x | x
Cc1cccc(-c2cc(C(=O)Nc3cccnc3)c3ccccc3n2)c1 | i | -9.49* | -34.0 | i | i | i | 56.0* | 0.0
COc1ccc(OC)c2c1C(=O)C(Cl)=C(Cl)C2=O | i | -8.25* | 20.0 | i | i | i | 79.5* | 64.8*

Screening data as filed in PubChem BioAssay.
